A selection: hits, their analogues and other compounds. The true share with any hit is near 2.5%.
MLL AF4-AF9 inh: inhibitors of AF4 peptide binding to AF9, primary screen, biochemical, AlphaScreen, biotin-AF4 peptide, FLAG-AF9, single point. 350,000 compounds, 0.47% hits. Protein AF-9 (Homo sapiens), P42568. AID 651704, 2012. inhibition, % at 10 µM;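 active = every replicate reaching a set inhibition limit, whatever the replicate mean, cut at about 25% in these data; inconclusive = mean inhibition reaches that limit but some replicates miss it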;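 note: 0% = plate neutral control median and 100% = total signal loss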
Target sequence (P42568 whole entry, looked up): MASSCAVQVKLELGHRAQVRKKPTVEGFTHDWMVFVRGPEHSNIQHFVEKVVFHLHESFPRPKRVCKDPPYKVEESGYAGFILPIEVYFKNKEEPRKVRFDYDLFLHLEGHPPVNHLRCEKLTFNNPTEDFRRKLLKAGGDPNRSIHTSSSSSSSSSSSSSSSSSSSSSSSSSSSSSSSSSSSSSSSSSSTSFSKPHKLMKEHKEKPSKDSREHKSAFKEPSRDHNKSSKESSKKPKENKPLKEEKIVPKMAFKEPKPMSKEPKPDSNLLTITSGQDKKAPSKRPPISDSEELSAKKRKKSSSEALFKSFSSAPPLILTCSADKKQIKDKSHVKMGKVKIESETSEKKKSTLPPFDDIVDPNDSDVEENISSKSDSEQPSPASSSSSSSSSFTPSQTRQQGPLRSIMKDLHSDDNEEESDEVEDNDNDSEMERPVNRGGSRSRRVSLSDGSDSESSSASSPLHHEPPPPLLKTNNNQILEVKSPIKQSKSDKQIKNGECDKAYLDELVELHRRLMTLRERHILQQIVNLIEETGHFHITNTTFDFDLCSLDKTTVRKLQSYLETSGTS
Glyco luc inh: increase of ERlucT glycosylation luciferase signal, primary screen, N-linked glycosylation inhibitor project, D54 ERlucT cells, luminescence, set 2. AID 588692, 2011. D54 ERlucT glycosylation luciferase reporter, 24 h; percent of 100 nM tunicamycin response. 360,000 compounds, 0.23% hits. reporter increase, % at 12.5 µM;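 active = mean luciferase reporter signal, scaled so untreated is 0 and the glycosylation-blocking control 100, at or above a set limit in every replicate; inconclusive = mean reaches the limit but not every replicate does; inactive = mean below the limit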;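 note: luciferase carries N-glycosylation sites so blocking glycosylation raises the light; 0% = median of neutral control wells and 100% = median of 100 nM tunicamycin wells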
PAX8 reporter: inhibitors of PAX8-driven TPO luciferase reporter, primary screen, RMG-I cells, single concentration | AID 652154, 2013 | inhibition, % at 12.6 µM | 360,000 compounds, 1.2% hits | SteadyGlo, 24 h;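 active = mean replicate inhibition at least 60% with every replicate also reaching 60%; inconclusive = only one of the two criteria is met; inactive = mean below 60% and not all replicates reaching 60%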;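 note: luciferase light reporting Pax8 driven TPO promoter activity; plate controls were median of neutral control wells for no effect and mitoxantrone controls for full effect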
FN deposition inh: inhibitors of fibronectin matrix deposition, primary screen, AH1F cells, Alexa488-fibronectin fluorescence, plate reader | AH1F fibroblasts, overnight | 350,000 compounds, 0.086% hits | inhibition, % at 12.6 µM;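 active = mean inhibition across replicates of 30% or more, regardless of how many single replicates reach that level; inconclusive = mean under 30% yet at least half of replicates reach 30%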;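 note: positive control wells lacked labelled fibronectin entirely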
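Assay system: AH1F fibroblasts / Quantity: 10000 cells per well / Medium: DMEM plus 2% serum, read in PBS / Reagent: labelled fibronectin 24 nM / Dosing: single dose, pinned / Times: 1 h cell attachment, overnight exposure to compound and label / Signal: fluorescence, ex 485 nm, em 525 nm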
HIV Env fusion: inhibitors of HIV-1 Env-driven cell-cell fusion, primary screen, HeLa-JRFL effector, CEM21 target cells, luciferase. inhibition, % at 12.3 µM. 360,000 compounds, 1.1% hits. AID 651610, 2012;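 active = mean replicate inhibition score of at least 50 and every replicate individually at or above 50; inconclusive = only one of the two criteria met; inactive = mean below 50 and not all replicates reaching 50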;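 note: 0% = plate neutral controls and 100% = maraviroc near 300 nM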
EWS-Fli block: EWS/Fli-driven NR0B1 reporter inhibitors, primary screen, A673 cells, NR0B1 luciferase, luminescence, MLPCN library; viability-normalised; inhibition, % at 12.6 µM; 350,000 compounds, 0.67% hits; AID 651661, 2012;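 active = mean inhibition of at least 50% after viability correction, with every replicate also passing that limit; inconclusive = mean reaches 50% but only one of two replicates passes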;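 note: firefly luciferase signal divided by Alamar Blue viability fluorescence both relative to DMSO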
Starred values were filed as active, the others as inactive; u = inconclusive; x = no result given; ! = a repeat was not active; [ ] = another dose, or the depositor's remark.

SMILES	MLL AF4-AF9 inh	Glyco luc inh	PAX8 reporter	FN deposition inh	HIV Env fusion	EWS-Fli block
COCC#Cc1cnc2c(c1)C(=O)N([C@@H](C)CO)C[C@H](C)[C@@H](CN(C)Cc1ccc3c(c1)OCO3)O2	2	x	-25	-14	5[16.7 µM]	-3
O=C(Cc1ccccc1)N[C@@H]1C=C[C@@H](CC(=O)N2CCOCC2)O[C@H]1CO	0	x	-1	0	-8[16.7 µM]	14
COc1ccc2c3c([nH]c2c1)[C@@H](CO)N(Cc1ccccc1F)CC31CN(C(=O)C2CCC2)C1	x	x	27	x	x	26
COc1ccc(S(=O)(=O)N(C)C[C@@H]2OCCCC[C@H](C)Oc3ccc(NC(=O)Nc4ccc(C(F)(F)F)cc4)cc3C(=O)N([C@H](C)CO)C[C@H]2C)cc1	1	-6	79*!	0	-6	18
Nc1ccn([C@@H]2O[C@H](C(=O)NCCc3ccc(F)cc3)[C@@H](O)[C@H]2O)c(=O)n1	-2	3	-3	-2	16	-1
C[C@H](NC(=O)C[C@@H]1C=C[C@H](NC(=O)C2CCOCC2)[C@H](CO)O1)c1ccccc1	-1	x	3	x	-2[16.7 µM]	1
C[C@H]1CN([C@@H](C)CO)C(=O)Cc2cc(N(C)C)ccc2O[C@@H]1CN(C)Cc1ccc(C(F)(F)F)cc1	x	x	17	x	2[16.7 µM]	5
C[C@@H]1CN([C@@H](C)CO)S(=O)(=O)c2ccc(C3=CCCCC3)cc2O[C@H]1CN(C)CC1CC1	x	x	x	x	13[16.7 µM]	9
CC(=O)O[C@H]1C(=O)[C@@]2(C)C([C@H](OC(=O)c3ccccc3)[C@]3(O)C[C@H](OC(=O)[C@H](O)[C@@H](NC(=O)c4ccccc4)c4ccccc4)C(C)=C1C3(C)C)[C@]1(OC(C)=O)CO[C@@H]1C[C@H]2O (stereo not given in full)	-1	5	x	x	x	55*
CCOP(=O)(OCC)c1nc(-c2cccc3ccccc23)oc1NCCc1ccc(OC)cc1	-44	-6	9	10	63*	5
COc1ccc(-c2ccc3n(c2=O)C[C@@H]2[C@@H](CO)[C@H](C(=O)NC4Cc5ccccc5C4)N[C@H]32)cc1	-10	x	66*	x	x	-5
O=C(C[C@@H]1CC[C@@H]2[C@H](COC[C@H](O)CN2S(=O)(=O)c2ccccc2Cl)O1)N1CCC(Cc2ccccc2)CC1	4	x	78*	10	x	11
C[C@@H]1CCCCO[C@@H](CN(C)C(=O)Cc2ccccc2)[C@@H](C)CN([C@@H](C)CO)C(=O)c2cc(NC(=O)Nc3ccc(C(F)(F)F)cc3)ccc2O1	-1	x	79*	-1	-4[16.7 µM]	-4
C[C@H](CO)N1C[C@H](C)[C@H](CN(C)S(=O)(=O)c2ccccc2)Oc2ccc(NS(=O)(=O)c3cccs3)cc2CC1=O	-1	x	4	x	64*[16.7 µM]	-2
FC(F)(F)c1cccc(Nc2cc(-c3ccccc3)nc3ncnn23)c1	-6	3	2	11	7	29
C[C@@H]1CN([C@@H](C)CO)S(=O)(=O)c2ccc(C#C[C@@H](C)O)cc2O[C@H]1CN(C)Cc1ccc(-c2ccccc2)cc1	1	x	92*	x	x	44
O=C(C#Cc1ccccc1)c1cccc([N+](=O)[O-])c1	-3	23	x	x	x	67*
CO[C@H]1CN(C)C(=O)c2ccc(NC(=O)c3ccccc3F)cc2OC[C@@H](C)N(CC2CC2)C[C@H]1C	0	x	x	1	-40[16.7 µM]	4
CCCNc1ncnc2c1cnn2C1CCCCO1 (stereo not given)	0	-1	-31	-4	0	-33
C[C@@H]1CCCCO[C@H](CN(C)C(=O)Nc2ccc(F)cc2)[C@@H](C)CN([C@H](C)CO)C(=O)c2cc(NC(=O)Nc3ccccc3)ccc2O1	43*	x	17	9	11[16.7 µM]	3
COc1ccccc1NC(=O)c1cc2cc(Br)ccc2cc1O	4	-4	u	-2	57*	-6
COc1ccc2c(c1)[C@H]1[C@H](CO2)[C@H](c2ccccc2)[C@]2(C)C(=O)Nc3ccc(F)cc3C(=O)N12	4	51*	13	-8	29	21
COc1cccc(C2=Nc3cccc4cccc(c34)N2)c1	33*	2	13	1	-19	-3
O=C(c1ccccc1)c1c2c(cc3sc4ccccc4[n+]13)-c1cccc3cccc-2c13	x	-4	66*	-1	51	x
CCOc1ccc(NC(=O)C[n+]2ccc(N(C)C)cc2)cc1	-3	1	8	2	-17	1
SMILES	MLL AF4-AF9 inh	Glyco luc inh	PAX8 reporter	FN deposition inh	HIV Env fusion	EWS-Fli block
O=C(/C=C/Sc1ccccc1)c1ccc(Cl)cc1	x	44*	x	x	x	x
C[C@@H]1CCCCO[C@H](CN(C)Cc2ccc(Cl)c(Cl)c2)[C@@H](C)CN([C@H](C)CO)C(=O)c2cc(NS(=O)(=O)c3ccc(Cl)cc3)ccc2O1	-3	x	28	-11	-12[16.7 µM]	1
CCOC(=O)C1=CN(Cc2cccc(-c3cccnc3)c2)S(=O)(=O)N(C)C1C (stereo not given)	1	-4	101*	x	36	-7
COc1ccccc1NC(=O)N1CCCCN2[C@H](CO)[C@@H](c3ccc(C#CC4CC4)cc3)[C@H]2C1	25*	x	19	x	x	11
C[C@]12C(=O)N(c3cccc(Cl)c3)C(=O)N1[C@@H]1c3ccccc3OC[C@@H]1[C@H]2c1ccccc1	x	-5	7	1	56*	-2
Cc1noc(C)c1NC(=O)N(C)C[C@@H]1Oc2c(cccc2N(C)C)C(=O)N([C@@H](C)CO)C[C@H]1C	-2	x	0	-1	-1[16.7 µM]	0
CC1=Nc2cc(C(=O)NCC3CCCO3)ccc2Sc2ccc(Br)cc21 (stereo not given)	5	20	24	5	12	55*
C[C@@H]1CCCCO[C@@H](CN(C)CC2CCCCC2)[C@H](C)CN([C@@H](C)CO)C(=O)c2cc(NC(=O)C3CCCCC3)ccc2O1	6	x	-7	x	16[16.7 µM]	-3
O=C(Cc1ccccc1)N1CC(=O)N2[C@H](CO)[C@H](c3ccc(C#Cc4ccccc4)cc3)[C@@H]2C1	-11	x	x	x	x	x
CCOCCCNC(=O)c1cc2c(=O)n3cccc(C)c3nc2n1C	-1	4	15	9	-28	52*
COc1ccc2c3c(n(C)c2c1)[C@H](CO)NCC31CCN(C(=O)c2ccc(F)cc2)CC1	1	x	x	4	x	-5
Cc1cccc(-n2ncc3c(N(CCO)CCO)ncnc32)c1	-11	-2	-104	-2	-24	-92
Cc1ccc(S(=O)(=O)Nc2cc(Cl)c(O)c3ncccc23)cc1	1	-3	84*	x	54	-12
CCOC(=O)c1cc2sccc2n1CC(=O)O	5	2	x	x	x	0
O=C(Nc1nc2ccccc2[nH]1)c1ccc(Cl)cc1	2	-14	-25	2	-176	53*

Assay outcomes (PubChem)
